According to paper PMC6263152 (Journal of medicinal chemistry, 2018):

Legend:
[1] = test system: PC3 (PSMA−) cells; experiment: FACS flow cytometry nonspecific binding control, PC3 cells
How it was run: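 PSMA− PC3 cells (luciferase/GFP-expressing) were incubated with 0.1–100 nM test compound for 1 h at 37 °C. Cell-bound fluorescence was read by flow cytometry in the Cy3 channel (488 nm, 22 mW excitation; 620/30 emission filter). Curves were fitted with a two-parameter exponential function. Flow experiments were run in duplicate.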

[2] = test system: PC3-PIP (PSMA+) vs PC3 (PSMA−) cell containing myocutaneous tissue; experiment: Ex vivo γ-scintillated biodistribution in mice bearing PC3 and PC3-PIP cells; set-up: species or system C57BL/6 mice; conditions: 2 h after iv injection, γ-scintillation of excised tissue
How it was run: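 Male C57BL/6 mice, 5–6 weeks old, 20–25 g (n = 6), were given 3 × 10^6 (18 mg) PC3 cells s.c. in the left flank and PC3-PIP cells in the right flank. After 15 min, radiotracer (100 μL, 80 μCi, 25 μM; 2.5 nmol) went i.v. via the tail vein. Mice were killed by cervical dislocation at 2 h. Organs and flank myocutaneous tissue were weighed and γ-counted as %ID per gram, mean ± SEM.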

[3] = Defluoridation stability; type: in vitro ADME
[4] = Optical properties in 1× PBS; type: physicochemical; conditions: pH 7.5
[5] = test system: PC3-PIP (PSMA+) and PC3 (PSMA−) cell containing tissue; experiment: PET/CT imaging in mice bearing PC3 and PC3-PIP cells; type: in vivo, C57BL/6 mice
How it was run: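 Male C57BL/6 mice received s.c. 3 × 10^6 (18 mg) PC3 cells in the left flank and PC3-PIP cells in the right flank (n = 6); mice without cells served as controls (n = 5). 15 min later, [18F]-labelled test compound (80 μCi, 2.5 nmol, 100 μL) was given i.v. by tail vein. A 10 min CT then a 15 min PET scan were acquired at 2 and 6 h, shown as maximum intensity projections.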

CC1(C)C(/C=C/C=C2\N(CCCCCC(=O)NCCCC[C@H](NC(=O)N[C@H](CCC(=O)O)C(=O)O)C(=O)O)c3ccc(S(=O)(=O)O)cc3C2(C)C)=[N+](CCCCCC(=O)NCCCCn2cc(C[N+](C)(C)C[B-](F)(F)F)nn2)c2ccc(S(=O)(=O)O)cc21 [[^19F]-4, ((((1-(4-(6-(2-((E)-3-((Z)-1-(6-(((S)-5-Carboxy-5-(3-((R)-1,3-dicarboxypropyl)ureido)pentyl)amino)-6-oxohexyl)-3,3-dimethyl-5-sulfoindolin-2-ylidene)prop-1-en-1-yl)-3,3-dimethyl-5-sulfo-3H-indol-1-ium-1-yl)hexanamido)butyl)-1H-1,2,3-triazol-4-yl)methyl)dimethylammonio)methyl) Trifluoroborate]
Nonspecific binding to PC3 [1]: not observed
Activity in PC3-PIP (PSMA+) vs PC3 (PSMA−) containing myocutaneous tissue [2]: 175 fold
Defluoridation ([3]; 7 days room temperature incubation with fetal bovine serum): Less than 1%
Chemical decomposition (defluoridation) ([3]; physiological conditions): not observed
Extinction coefficient ([4]; 1 mM PBS): 159 000 M^−1 cm^−1
Quantum yield φ [4]: 0.06
Liberation of [18F]-fluoride ion (defluoridation) in vivo [5]: not observed
